Only some compounds are listed: those with a hit (about 3.5% of all), similar ones and a draw of the others.
RGS4 block = human RGS4 inhibition; actives 0.45% (n = 310,000); HEK293 M3R/RGS4 inducible, Fluo-4 calcium flux; active compounds read high; triggered by carbachol at its EC20; B-score at 10 µM; P49798; AID 463165;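 active = B-score, a plate-corrected calcium signal, over three deviations above library mean, with baseline fluorescence within five deviations of library mean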;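 also: RGS4 expression induced by doxycycline in cells with stable M3 receptor; B-score is computed from the integrated fluorescence ratio over baseline after carbachol; higher B-score means a larger calcium signal and so more RGS4 inhibition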
Target sequence (P49798 whole entry, looked up): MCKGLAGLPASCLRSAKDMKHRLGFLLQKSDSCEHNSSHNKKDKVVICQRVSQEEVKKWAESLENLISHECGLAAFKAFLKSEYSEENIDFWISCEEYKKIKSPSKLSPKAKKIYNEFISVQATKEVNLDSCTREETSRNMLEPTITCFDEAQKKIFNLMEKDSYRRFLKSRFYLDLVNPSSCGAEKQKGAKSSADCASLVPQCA
MrgX1 agonist = agonists of human MrgX1 receptor; MrgX1-HEK293 cells, Fluo-4 calcium fluorescence, agonist mode; active compounds read high; B-score at 10 µM; actives 0.44% (n = 310,000);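 active = calcium response B-score plate-corrected fluorescence ratio at least 3 library SD, with starting fluorescence B-score inside 5 SD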
Target sequence (Q96LB2 whole entry, looked up): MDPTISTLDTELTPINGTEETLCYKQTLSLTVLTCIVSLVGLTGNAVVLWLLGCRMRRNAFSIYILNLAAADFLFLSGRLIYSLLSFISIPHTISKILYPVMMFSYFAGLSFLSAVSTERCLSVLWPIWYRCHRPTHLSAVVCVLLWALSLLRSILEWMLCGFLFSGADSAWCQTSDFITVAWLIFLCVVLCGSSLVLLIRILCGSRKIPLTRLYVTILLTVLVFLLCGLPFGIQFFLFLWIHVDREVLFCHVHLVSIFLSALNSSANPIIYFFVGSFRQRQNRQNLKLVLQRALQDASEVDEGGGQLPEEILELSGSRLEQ
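Material: HEK293 cells stably expressing human MrgX1 receptor | Quantity: 15,000 cells per well | Times: Cells plated overnight, dye loaded 0.5 h 37 °C, 0.5 h room temperature | Measured by: Kinetic Fluo-4 NW fluorescence of intracellular calcium | Control set: Positive and negative controls per plate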
RGS4 act = RGS4 potentiation or activation. HEK293 M3R/inducible RGS4, carbachol calcium flux Fluo4; active compounds read low. B-score at 10 µM. actives 0.92% (n = 310,000);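 active = B-score of the integrated calcium signal more than 4 SD below the library mean, with starting fluorescence not abnormally high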;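 also: negative B-score means reduced calcium response which marks RGS4 activation or potentiation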
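test system = HEK293 cells with stable M3R and inducible RGS4 | schedule = recording 10 s baseline at 1 Hz, 100 s post-agonist | technique = Fluo4-AM (2 µM) calcium-flux fluorescence, kinetic read | measure = Agonist-evoked peak-minus-minimum fluorescence over baseline, integrated ratio, B score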
MrgX1 antagonist = human MrgX1 receptor antagonism, primary screen; Q96LB2; MRGX1-HEK293 calcium flux, Fluo-4, BAM8-22 antagonism; active compounds read low; B-score at 10 µM; actives 1.3% (n = 310,000);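 active = calcium-response B-score plate-corrected more than 3 library SD below zero, starting fluorescence within 5 deviations, no agonist response on first addition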;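 also: peak minus trough fluorescence over baseline after final BAM8-22 challenge near maximal dose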
MrgX1 PAM = human MrgX1 positive allosteric modulation, primary screen | MrgX1-HEK293, Fluo-4 calcium flux, FDSS; active compounds read high | B-score at 10 µM | actives 0.63% (n = 310,000);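 active = plate-corrected calcium response at least 3 library SD above typical, normal starting fluorescence, not activating the receptor alone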;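 also: compound read alongside a low EC10 to EC30 dose of BAM8-22 agonist; peak minus trough fluorescence over baseline measured at the second addition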
* hit, by the source's call; i = inactive; / = no result shown.

SMILES | RGS4 block | MrgX1 agonist | RGS4 act | MrgX1 antagonist | MrgX1 PAM
O=C(CC1C(=O)NCCN1Cc1ccccc1C(F)(F)F)NC1CCCCC1 (stereo not given) | i | i | i | i | i
CCOCc1nnc(NC(=O)CCc2ccccc2)s1 | i | i | i | i | i
Cc1ccc(SCCC(=O)OCC(=O)NCC2CCCCC2)cc1 | i | i | i | i | i
CN1C(=O)/C(=C/C=C2\SCCN2C)N(C)C1=S | i | / | i | / | /
Cc1ccc(S(=O)(=O)Nc2cccc(-c3ccc4nncn4n3)c2)cc1 | i | i | i | i | i
O=S(=O)(c1cccc2cccnc12)N1CCCCC1 | i | i | i | i | i
O=C1CCC([N+](=O)[O-])C(c2cc3c(cc2Cl)OCO3)N1 (stereo not given) | i | i | i | -4.51* | i
COc1ccc(NC(=O)COc2ccccc2C(=O)NCC(c2ccccc2)N(C)C)cc1Cl (stereo not given) | i | i | -9.39* | i | i
COc1cc(Br)cc(/C=N/NC(=O)Cc2ccccc2)c1O | i | i | i | i | i
Cc1cccn2c(=O)c(C(=O)NC3CCCCC3C)c(O)nc12 (stereo not given) | i | i | i | i | i
Cc1cc(-n2c(C)cc(C(=O)CSc3ncnc4ccccc34)c2C)no1 | i | i | i | -4.7* | i
O=C(N/N=C/c1ccc2c(c1)OCO2)C1CC1 | i | i | i | -5.4* | i
CCN(CC)C(=O)CSc1ncnc2c(-c3ccc(OC)cc3)nsc12 | i | i | i | i | i
O=C(N/N=C/c1ccccn1)c1[nH]c2ccc([N+](=O)[O-])cc2c1-c1ccccc1 | i | i | i | -5.14* | i
COc1ncccc1C(=O)N1CCC(n2nccc2NC(=O)CC(C)C)CC1 | i | i | i | i | i
Cc1ccc(-c2cn3nc(-c4ccccc4)c(-c4ccccc4)nc3n2)cc1 | i | i | -6.98* | i | i
COc1ccc(C(=O)NCc2cccnc2)cc1S(=O)(=O)N1CCCc2ccccc21 | i | i | i | i | i
Cc1cc(Cl)ccc1C(=O)C1CCCN(C(=O)c2snnc2C)C1 (stereo not given) | i | i | i | i | i
Cc1ccc(N(C)C(=O)c2cnn(-c3ccccc3)c2C)c(C)c1 | i | i | i | i | i
COc1ccc(N2CCN(C(=O)CCc3ccccc3)CC2)cc1 | i | i | i | i | i
Cc1ccc(N=C2C(=O)Nc3ccccc32)cc1 | i | 42.3* | i | i | i
Cc1ccc(C2CC2c2n[nH]c(=S)n2-c2ccc(Cl)cc2)cc1 (stereo not given) | i | i | i | i | i
OC(c1cc(-c2ccc(C(F)(F)F)cc2)nc(C(F)(F)F)c1)C1CCCCN1 (stereo not given) | i | i | -7.83* | -5.36* | i
COC(=O)c1cc2c(=O)c3ccccc3oc2nc1/C=C/N(C)C | i | 67.5* | i | i | i
CCOCCCNc1ncnc2c1[nH]c1ccccc12 | i | i | i | i | i
SMILES | RGS4 block | MrgX1 agonist | RGS4 act | MrgX1 antagonist | MrgX1 PAM
CC12CCC(C(=O)O)(c3nc4cc([N+](=O)[O-])ccc4nc31)C2(C)C (stereo not given) | i | i | i | i | i
C/C(=N\NC(=O)Cc1c(F)cccc1Cl)c1cccnc1 | i | i | i | i | i
CSc1c(C#N)c(N)nc2sc(C(=O)c3ccc(Cl)c(Cl)c3)c(N)c12 | i | i | i | -5.23* | i
CN(C(=O)CN1C(=O)c2cc(Cl)c(Cl)cc2C1=O)C1CCS(=O)(=O)C1 (stereo not given) | i | i | i | i | i
CC(=O)N(C)c1ccc(NC(=O)Nc2ccc(C)cc2)cc1 | i | i | i | i | i
Cn1c(N)c(C(=O)COC(=O)CNS(=O)(=O)c2cccc(Cl)c2)c(=O)n(C)c1=O | i | i | i | i | i
N#C/C(=C\c1ccc(Cl)cc1)c1nc(-c2ccco2)cs1 | i | i | i | -6.19* | i
C(#Cc1ccccc1)C[N+]1(CC#Cc2ccccc2)CCCCC1 | i | i | -8.62* | i | i
COc1ccc(CNC(=O)C(c2ccc(C)cc2)N(Cc2cccs2)C(=O)c2ccc3c(c2)OCCO3)cc1 (stereo not given) | i | i | -7.5* | i | i
COC(C/C=C\C(=O)[C@@H](C)OCc1ccccc1)OC | i | i | i | i | i
COc1cc(/C=N/NC(=O)c2cc3c(ccc4ccccc43)o2)cc(OC)c1O | i | i | -7.31* | i | i
Nc1c(/C=C2\C=Nc3ccccc32)c(=O)nc2sc(CC(=O)N3CCOCC3)nn12 | i | i | i | i | 10.1*
CCCCNc1c(-c2ccc(-c3ccc(C(C)=O)cc3)c(OC)c2)nc2cnccn12 | i | i | -10.8* | i | i
Cc1c(CCOC(=O)c2ccc([N+](=O)[O-])cc2)sc[n+]1CC(=O)c1ccccc1 | i | i | i | i | i
CCOC(=O)N1CCN(C(=O)NC2CCCCC2)CC1 | i | i | i | i | i
Cc1ccc(OCC(=O)NNC(=S)NC(=O)c2cccs2)c(C)c1 | i | 34.7* | -8.96* | i | i
COc1cccc(/C=C/C(=O)c2ccc(NC3=NCCCS3)cc2)c1 | i | 44.9* | i | i | i
CC(C)(C)OC(=O)NCCCC1=CC2=CC(=O)C(C)(OC(=O)c3ccc(Cl)nc3)C(=O)C2=CO1 (stereo not given) | i | i | i | -5.01* | i
CC(C)c1nnc(NC(=O)COc2ccccc2[N+](=O)[O-])s1 | i | i | i | i | i
CN(C)CCNC(C(=O)Nc1cccc(C(F)(F)F)c1)c1ccccc1 (stereo not given) | i | i | -7.11* | i | i
O=C(Nc1ccccc1Cl)C1(c2ccccc2)CC1(Cl)Cl (stereo not given) | i | i | -7.03* | i | i
Cc1ccccc1CNC(=O)c1ccccc1 | i | i | i | i | i
CN(C)c1ccc(/C=C/c2nc3ccccc3s2)cc1 | i | i | -7.49* | -6.34* | i
C(=N/N1CCN(c2ccccc2)CC1)/c1ccncc1 | i | i | i | i | i
